Bioassay records as filed in PubChem.
In the library only some 3.5% were active in any assay of this set; here they are far more common.
Env fusion inh – blocks HIV Env-driven cell-cell fusion. HeLa-JRFL Env/CEM21 cell fusion, luciferase. inhibition, % at 12.3 µM. actives 1.1% (n = 360,000). AID 651610;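 active = mean replicate inhibition score of at least 50 and every replicate individually at or above 50; inconclusive = only one of the two criteria met; inactive = mean below 50 and not all replicates reaching 50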;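 also: 0% = plate neutral controls and 100% = maraviroc near 300 nM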
FN deposit inh – fibronectin deposition inhibition; AH1F fibroblasts, Alexa488-fibronectin deposition fluorescence, overnight; inhibition, % at 12.6 µM; actives 0.086% (n = 350,000); AID 743247;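 active = mean inhibition across replicates of 30% or more, regardless of how many single replicates reach that level; inconclusive = mean under 30% yet at least half of replicates reach 30%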;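 also: positive control wells lacked labelled fibronectin entirely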
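Material: AH1F fibroblast monolayer depositing Alexa488-labelled fibronectin into matrix | Input: 10000 AH1F cells/well | Medium: DMEM plus 2% serum, read in PBS | Reagent: Alexa488-fibronectin, 24 nM final in well | Compound dosing: One dose per compound, pinned | Schedule: 1 h adhesion, overnight exposure | Measured by: Fluorescence at 485 nm excitation, 525 nm emission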
PglD DTNB – inhibitors of Campylobacter jejuni PglD acetyltransferase | purified PglD enzyme, DTNB colorimetric CoA detection | inhibition, % at 12.5 µM | actives 0.098% (n = 360,000); in the data active = inhibition above about 16%, passing the limit was not always enough; inconclusive = no clear call, values can overlap the other calls
Ecoli rRNA inh – selective bacterial rRNA inhibition in E. coli | E. coli WT GFP vs humanized-ribosome RFP mutants, fluorescence, 24 h; stronger effect = lower value; DMSO median 0, no signal -100 | GFP signal change (wild-type ribosome), % (test concentration not listed) | actives 1.6% (n = 350,000) | AID 720706;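 active = significant combined selectivity score with lowered wild-type GFP, culture density cut under 30%, mutant RFP and density less affected; inactive = any of these conditions unmet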
DENV2 CPE – protects cells from dengue virus 2 cytopathic effect | DENV2-infected cells, cytopathic effect rescue, plate reader | actives 1.7% (n = 350,000) | CPE inhibition, % at 9.99 µM | AID 651640; in the data active = CPE inhibition above about 20%, passing the limit was not always enough; inconclusive = no clear call, values can overlap the other calls; tested in BHK-21 cells;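 also: 0% = median of neutral control wells and 100% = median of positive control wells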
PGC1a acetyl inh – modulators of PGC1a acetylation; U2OS PGC1a acetylation, AlphaScreen anti-acetyl-lysine; with virally co-expressed GCN5 acetyltransferase; inhibition, % at 15.6 µM; actives 0.17% (n = 350,000); AID 651687;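 active = every replicate shows inhibition of at least 40%; inconclusive = mean inhibition at least 40% but some replicate below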;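 also: 0% = neutral control wells and 100% = positive control wells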
* hit, by the source's call; u = inconclusive; x = not tested or not shown; [ ] = another dose, or the depositor's remark.

SMILES	Env fusion inh	FN deposit inh	PglD DTNB	Ecoli rRNA inh	DENV2 CPE	PGC1a acetyl inh
COc1ccc(CCN(C)Cc2c(O)ccc3cc(Br)ccc23)cc1OC	-1.7	5.8	-7.1	-26.9*	u	9.6
COc1cc(OC)cc(-c2c(-c3cccs3)c3cc(-c4ccc5c(c4)OCCO5)ccc3n2C)c1	-5.0	19.7	3.0	4.7	17.9	x
N#C[C@H]1[C@@H](c2ccc(C#Cc3ccccc3F)cc2)[C@@H](CO)N1C(=O)C1CCCC1	x	10.7	x	-44.1	32.9*	x
COc1ccccc1Cc1c(-c2ccc(F)cc2)nc2c(C)cc(Br)cn12	41.4	6.2	-4.1	-32.5*	6.0	-4.2
C[C@@H]1CN([C@H](C)CO)C(=O)c2cc(NC(=O)c3ccccc3)ccc2O[C@@H](C)CCCCO[C@@H]1CN(C)Cc1ccc(C(=O)O)cc1	20.7[16.7 µM]	10.2	6.2	-1.9	114.6*	14.5
CCOC(=O)[C@@H](C)N(C(=O)OC(C)(C)C)S(=O)(=O)N(Cc1ccccc1)[C@H](C(=O)OC)C(C)C	84.8*	5.5	0.4	5.7	-18.2	-14.0
N#CCCn1nc(Cc2cccc3ccccc23)c(C#N)c1N	20.2	-1.2	-2.0	-9.7	u	x
C[C@H]1CN([C@@H](C)CO)C(=O)c2cc(NC(=O)Nc3ccc(F)cc3)ccc2O[C@H]1CN(C)C	x	x	3.6	4.8	-0.7	-1.4
CN(C)S(=O)(=O)c1ccc(Cl)c(C(=O)NCC2CCCCC2)c1	2.8	-1.7	6.1	5.1	-1.6	-4.4
C[C@@H]1CN([C@H](C)CO)C(=O)Cc2cc(NS(=O)(=O)c3ccc(F)cc3)ccc2O[C@H]1CN(C)CC1CCCCC1	x	-11.9	1.0	-59.2	-1.6	-4.9
O=C(CCN1C(=O)S/C(=C\C=C\c2ccccc2)C1=O)Nc1ccc(O)cc1	-129.4	0.9	4.1	-24.6*	-9.2	x
Cc1ccc(OCC(O)CNC(C)c2ccccc2)cc1C (stereo not drawn)	59.6*	-5.7	-5.3	-3.1	5.4	-7.5
C[C@H]1CN([C@@H](C)CO)S(=O)(=O)c2ccc(-c3ccc(F)cc3)cc2O[C@@H]1CN(C)Cc1cccc(F)c1	39.1[16.7 µM]	x	x	4.4	x	14.8
O=C(Nc1ccc(F)cc1)N1CC(=O)N2[C@H](CO)[C@@H](c3ccc(C#Cc4ccc(F)cc4)cc3)[C@@H]2C1	x	1.0	x	-5.8	3.4	-9.5
C/C=C/c1ccc([C@@H]2[C@H](CO)N(CC3CC3)C23CN(C(=O)c2ccc4c(c2)OCO4)C3)cc1	x	-10.4	x	-8.6	-4.0	-6.6
O=C(NCCCn1cccn1)C1CCC(=O)N(Cc2cccc(C(F)(F)F)c2)C1 (stereo not drawn)	-5.9	9.0	-4.7	2.5	3.0	x
Cc1ccc(C(=O)Nc2cccc(S(=O)(=O)N(C)c3ccccc3)c2)o1	6.6	1.5	3.7	-8.1	-4.1	-10.0
Cc1ccc(S(=O)(=O)N2[C@@H](c3ccc(Cl)cc3)C(C(=O)O)=CC[C@H]2c2cccs2)cc1	-2.5	3.5	-1.7	-29.1*	-3.3	x
CCCCN1CC(N2CCN(Cc3ccccc3)CC2)CS1(=O)=O (stereo not drawn)	-69.7	x	5.0	-31.9*	-0.5	-2.0
C[C@H]1CN([C@@H](C)CO)C(=O)c2cccc(NC(=O)c3ccc(-c4nccs4)cc3)c2O[C@H]1CN(C)C(=O)Nc1ccc2c(c1)OCO2	x	x	-1.3	0.2	-6.3	-10.9
CN(c1ccccc1)S(=O)(=O)c1cccc(NC(=O)C2=NNC(=O)CC2)c1	63.7*	-5.7	0.8	5.0	5.4	-5.7
COc1ccc(NC(=O)N(C)C[C@@H]2OCCCC[C@H](C)Oc3ccc(NC(=O)Nc4cccc5ccccc45)cc3C(=O)N([C@@H](C)CO)C[C@H]2C)cc1	5.7[16.7 µM]	x	-1.8	-4.5	6.1	-2.9
Cc1c(NC(=O)c2ccc3nsnc3c2)cccc1[N+](=O)[O-]	5.2	32.8*	-6.6	22.4	8.7	1.3
CS(=O)(=O)Nc1ccc2c(c1)[C@H]1C[C@H](CC(=O)NCCN3CCCCC3)O[C@@H](CO)[C@H]1O2	-0.9[16.7 µM]	x	0.4	2.1	2.4	11.8
COc1ccc(CN(C)C[C@@H]2OCCCC[C@H](C)Oc3ccc(NS(=O)(=O)c4ccccc4)cc3C(=O)N([C@H](C)CO)C[C@H]2C)cc1	-11.3[16.7 µM]	-5.3	5.7	7.2	31.9*	-3.6
SMILES	Env fusion inh	FN deposit inh	PglD DTNB	Ecoli rRNA inh	DENV2 CPE	PGC1a acetyl inh
C[C@@H]1CN([C@@H](C)CO)C(=O)c2cc(NC(=O)CCCCCC(=O)Nc3ccccc3N)ccc2O[C@@H]1CN(C)C(=O)Nc1ccc2c(c1)OCO2	x	x	x	1.8	29.9*	-5.9
CCCNC(=O)N(C)C[C@@H]1Oc2cc(C#C[C@H](C)O)ccc2S(=O)(=O)N([C@H](C)CO)C[C@H]1C	4.7	10.7	3.9	4.3	0.9	-10.1
CN(C)CC(=O)N1[C@H](CO)[C@@H](c2ccccc2)C12CN(CC1CCOCC1)C2	x	4.9	x	0.9	20.5*	-5.6
COc1c(OC(C)=O)ccc(/C=C/c2ccc3ccccc3n2)c1[N+](=O)[O-]	x	x	3.5	-42.9*	-6.8	-7.2
C=C(C)n1c(=O)n(Cc2ccccc2C)c2ccccc21	11.6	7.6	5.0	-30.8*	-8.5	8.1
CC(C)(C)OC(=O)N[C@H]1C=C[C@@H](CC(=O)OCC(F)(F)F)C1	15.8	1.2	x	7.9	35.7*	x
CC(=O)N(C[C@@H]1N[C@@H](CO)[C@H]1c1ccc(-c2cccnc2)cc1)C1CCCC1	x	1.7	-0.6	-1.5	14.4	-7.3
COc1ccc(CC(N)c2csc(NC(=O)Nc3ccccc3Cc3ccccc3)n2)cc1 (stereo not drawn)	98.5*	8.5	1.6	-54.0	-7.0	-26.8
COc1ccc(CNC(=O)/C=C/c2ccc(S(=O)(=O)NCc3ccco3)cc2)cc1OC	-14.8	-7.3	x	x	x	x
CC(C)(C)NC(=O)C(Cc1ccccc1)NS(=O)(=O)c1ccc2c(c1)CCC(=O)N2 (stereo not drawn)	8.5	0.1	1.2	x	x	-11.7
Cc1ccccc1NC(=O)/C(=C/c1cccs1)NC(=O)c1ccco1	-13.5	2.2	x	4.5	26.8*	x
O=C(O)CCSc1nc2ccccc2n1-c1ccccc1	-3.5	0.0	3.0	-23.7*	0.3	x
COc1ccc(C(=O)N2CCNC(=O)C2CC(=O)Nc2cccc(Cl)c2Cl)cc1 (stereo not drawn)	-21.6	-0.8	6.0	2.3	88.8*	x
CCNC(=O)C[C@H]1C=C[C@@H](NC(=O)NC2CCCCC2)[C@H](CO)O1	-9.2[16.7 µM]	-8.7	-5.5	1.7	-2.8	21.5
CO[C@H]1CN(C)C(=O)c2ccc(NC(=O)C3CCC3)cc2OC[C@H](C)N(Cc2nccs2)C[C@H]1C	x	4.0	0.5	0.1	16.3	x
CC(=O)N1CCCCN2[C@H](CO)[C@H](c3ccc(C#Cc4ccccc4F)cc3)[C@H]2C1	x	x	2.3	-1.4	-11.0	-15.8
COc1ccc(CCNC(=O)C2CCN(Cc3nc(-c4ccccc4C)oc3C)CC2)cc1OC	56.8*	-3.0	2.5	x	x	-10.1
